Bioassay records deposited in PubChem by Sanford-Burnham Center for Chemical Genomics.
Compounds with a hit are over-represented: about 1.4% of the library has one in this group of screens.
MT1-MMP act inh – inhibitors of human MT1-MMP activation; P50281; 360,000 tested, 0.061% active; AID 651647; HT1080 RFP-PRO-GFP cells, GFP/RFP ratio fluorescence, overnight; percent of plate control window, DMSO zero; GFP/RFP ratio change, % at 20 µM;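 active = GFP/RFP ratio change of at least 30% with cell ATP level not reduced by more than half and red fluorescence within 50% of control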
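Material: RFP-PRO-GFP reporter HT1080 cells. Dosing: single-point 20 µM compound, 1% DMSO. Controls: DMSO and RFP-L50D-GFP cell wells. Timing: cells overnight before dosing, compound overnight, 37 °C, 5% CO2. Measure: GFP/RFP fluorescence ratio.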
CendR NRP1 mod – modulators of CendR peptide binding to human neuropilin-1 | O14786 | FAM-RPARPAR peptide binding to NRP-1, fluorescence polarization | inhibition, % at 25 µM | 360,000 tested, 0.85% active | AID 602438;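 active = inhibition or corrected inhibition above about 18%, plus a signal ratio from 0.5 to 1.5, limit read from the data, passing the limit was not always enough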
Target sequence (O14786 whole entry, looked up): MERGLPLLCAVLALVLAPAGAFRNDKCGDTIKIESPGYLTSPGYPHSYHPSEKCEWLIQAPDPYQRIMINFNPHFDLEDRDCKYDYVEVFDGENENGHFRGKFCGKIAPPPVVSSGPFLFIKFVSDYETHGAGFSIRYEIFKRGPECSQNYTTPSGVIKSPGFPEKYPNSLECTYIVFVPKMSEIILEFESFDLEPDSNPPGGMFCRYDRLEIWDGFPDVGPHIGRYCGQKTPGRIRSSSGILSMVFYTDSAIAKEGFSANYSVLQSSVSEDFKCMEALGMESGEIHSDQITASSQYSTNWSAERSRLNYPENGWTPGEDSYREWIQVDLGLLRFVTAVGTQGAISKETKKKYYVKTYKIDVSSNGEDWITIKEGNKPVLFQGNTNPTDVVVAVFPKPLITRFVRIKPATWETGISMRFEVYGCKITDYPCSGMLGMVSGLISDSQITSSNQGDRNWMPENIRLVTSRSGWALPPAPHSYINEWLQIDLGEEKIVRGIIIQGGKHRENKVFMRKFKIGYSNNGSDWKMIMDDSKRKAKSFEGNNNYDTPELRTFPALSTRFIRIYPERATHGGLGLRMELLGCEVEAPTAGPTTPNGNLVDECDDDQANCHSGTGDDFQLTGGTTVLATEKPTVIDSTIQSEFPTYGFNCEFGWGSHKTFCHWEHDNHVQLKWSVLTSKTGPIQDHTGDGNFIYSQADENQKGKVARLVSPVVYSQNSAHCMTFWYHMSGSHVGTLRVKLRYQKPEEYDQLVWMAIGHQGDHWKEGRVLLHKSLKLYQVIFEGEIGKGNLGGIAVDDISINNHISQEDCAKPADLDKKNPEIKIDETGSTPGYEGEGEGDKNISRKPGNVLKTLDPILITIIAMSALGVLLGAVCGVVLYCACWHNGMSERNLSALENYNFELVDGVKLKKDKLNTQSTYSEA
SKN-1 block – blocks SKN-1 activity in C. elegans; inhibition, % at 21.8 µM; 360,000 tested, 0.49% active; AID 624304; C. elegans VP596 Pgst-4::GFP/RFP ratio, acrylamide-induced, 24 h;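 active = interference check ratio from 0.5 to 1.5 plus GFP to RFP signal ratio inhibition reaching or exceeding a fixed threshold, cut at about 30% in these data, passing the limit was not always enough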
iPSC survival up – increases survival of single human iPS cells. hiPSC single-cell survival, ATPlite luminescence; 100% = ROCK inhibitor wells, 0% = DMSO. survival enhancement, % at 20 µM. 360,000 tested, 0.044% active; in the data active = survival enhancement above about 18%;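 note: cells exposed to compounds for 16 hours before the ATP read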
Starred values were filed as active, the others as inactive.

SMILES | MT1-MMP act inh | CendR NRP1 mod | SKN-1 block | iPSC survival up
O=C(N/N=C\c1ccc([N+](=O)[O-])s1)c1cncc(Br)c1 | -9.8 | -38.6 | -3.7 | -1.7
Cc1nc(-c2cccc(NC(=O)c3ccco3)c2)cs1 | -4.0 | -12.0 | 35.6* | -0.1
O=C(COC(=O)c1cccc(Cl)c1)NCc1ccccc1 | -1.4 | 9.1 | 13.6 | 5.1
Cc1c(N)c(C(C)(C)C)cc(C(C)(C)C)c1[N+](=O)[O-] | 2.0 | 0.6 | 19.1 | 3.1
CCCCn1nnnc1C(c1ccccc1)N1CCN(c2ccc(OC)cc2)CC1 (stereo not drawn) | -3.8 | 13.0 | 11.9 | 0.0
COc1ccccc1-c1nnc(SCC(=O)Nc2ccc(Cl)cc2Cl)o1 | -2.5 | -7.7 | 14.7 | -0.9
COCCCNC(=S)N/N=C/c1ccc(N(C)C)cc1Cl | 2.4 | -1.2 | 12.1 | 2.2
CN(C)c1ccc(-c2ccnc3c2CC(C)(C(=O)Nc2ccc(Cl)c(C(F)(F)F)c2)O3)cc1 (stereo not drawn) | -5.7 | -0.6 | -3.7 | 19.7*
Nc1ccn([C@@H]2O[C@H](C(=O)NCc3ccc4c(c3)OCO4)[C@@H](O)[C@H]2O)c(=O)n1 | 2.7 | 26.5* | -8.6 | 0.1
CC[n+]1c(/C=C(\C)Nc2ccccc2)sc2ccccc21 | -2.4 | -5.3 | 11.2 | -1.6
COC(=O)/C=C1\S/C(=N\N=C\CC(=O)OC)NC1=O | -0.8 | 1.2 | 36.5* | 0.5
Cn1c(=O)c2[nH]c(SCCN3CCCCC3)nc2n(C)c1=S | 1.7 | 20.5* | 10.7 | 1.0
CCOCCCNC(=O)C(c1ccc(Cl)cc1)N1CCC2(CC1)OCCO2 (stereo not drawn) | -3.5 | 4.8 | 37.0* | -0.6
Oc1ccccc1C=NCCN1CCN(CCN=Cc2ccccc2O)C1c1ccccc1O (stereo not drawn) | -2.1 | 22.1* | 5.1 | -2.6
O=C(Nc1ccc(Cl)c(C(F)(F)F)c1)c1ccco1 | -4.7 | -4.4 | 44.4* | 2.5
O=C(NCc1ccccc1)C1Cc2c(-c3ccc4c(c3)OCO4)ccnc2O1 (stereo not drawn) | 13.7 | -1.2 | 0.2 | -2.1
CCCN(CC1CC1)c1cc2c(c3c1ccn3C)C1CCC2O1 (stereo not drawn) | -0.8 | 21.6* | 8.2 | -0.6
CC(=O)Nc1cccc(-c2csc(NCc3ccccc3)n2)c1 | 1.9 | 25.7* | -3.5 | 0.1
COc1cccc(NC(=O)CSc2nc(O)c(C)c(=O)n2-c2ccc(C)cc2)c1 | 6.5 | 24.2* | 14.4 | -0.2
COc1ccc(CN2CC(C(=O)NCCC(C)C)CC2=O)cc1 (stereo not drawn) | -3.0 | -9.8 | 8.3 | -0.7
Cc1nn(Cc2ccccc2)c(Cl)c1C(=O)OCc1nnc(-c2ccc(Cl)cc2)o1 | 0.8 | 38.4* | -6.3 | -1.5
Cn1c(-c2ccc(Br)o2)nc2cc(Br)ccc21 | 6.9 | -14.4 | 42.8* | -1.0
CCCCNC(=O)COC(=O)c1cc(S(=O)(=O)N2CCCCCC2)ccc1OC | -2.9 | 11.6 | 40.3* | -0.7
COc1cc(OC)cc(Oc2ccc(S(=O)(=O)N3CCCCC3)cc2[N+](=O)[O-])c1 | -3.7 | 10.7 | 8.9 | 0.3
CC(=O)Nc1ccc(-c2ccnc3c2CC(C)(C(=O)Nc2ccc(Cl)c(C(F)(F)F)c2)O3)cc1 (stereo not drawn) | 6.1 | 0.5 | 7.5 | -2.5
SMILES | MT1-MMP act inh | CendR NRP1 mod | SKN-1 block | iPSC survival up
CC(C)c1ccc(-c2nc3ccccc3s2)cc1 | -5.3 | -17.5 | 46.4* | -1.0
Cc1ccc(C(=O)Nc2nc(-c3ccc(F)cc3)cs2)o1 | 3.1 | 12.1 | 35.7* | -0.1
CN(C(=O)Cn1c(=O)oc2ccccc21)C1CCCCC1 | 2.8 | 20.0* | -0.8 | -2.1
CCOC(=O)CN(C(=O)c1snc(C(N)=O)c1N)C(C(=O)NCCC(C)C)c1ccc(F)cc1 (stereo not drawn) | 2.0 | -0.3 | -11.6 | 0.5
c1ccc(CCNc2ccccn2)nc1 | 5.9 | 2.6 | -11.7 | -1.0
COc1ccccc1N1CCN(C(=O)C2c3ccccc3Oc3ccccc32)CC1 | 0.3 | 24.7* | 3.9 | 0.9
COc1ccc(S(=O)(=O)N(CC(=O)N2CCN(c3ccccc3OC)CC2)c2ccccc2)cc1 | -2.2 | -3.5 | 37.0* | 1.4
CC1(C)CC(=O)C(C=NCC2CCN(C(=O)Cc3ccccc3)CC2)=C(O)C1 | -1.2 | 6.2 | 19.8 | 0.7
C=CCOc1ccc(CNCc2cccnc2)cc1 | -1.8 | 5.6 | 14.6 | -0.5
Cc1nn(-c2ccccc2)nc1CNC(=O)C1CCC1 | 1.6 | 24.6* | 5.8 | 0.9
Cc1c(O)nc(SCC(=O)Nc2cccc(C(F)(F)F)c2)n(-c2ccccc2)c1=O | 8.5 | 0.1 | -10.9 | 0.2
Cc1ccc(SCCN2CCN(C)CCC2=O)cc1 | -2.6 | 26.2* | 5.0 | -0.4
CC1CCCCN1C(=O)Cn1c(=O)oc2ccccc21 (stereo not drawn) | -0.1 | 0.1 | -0.9 | -2.4
CC1(C(=O)NCc2cccc3ccccc23)CCN1Cc1cccc2c1OCO2 (stereo not drawn) | -4.9 | 25.5* | 8.7 | 1.3
CC(C)(C)OC(=O)N1CCC(NC(=O)c2[nH]cnc2C(=O)Nc2cccc(Cl)c2)CC1 | 1.1 | 32.9* | 3.3 | -1.7
Cc1ccsc1C(=O)OCC(=O)NCCNC(=O)COC(=O)c1sccc1C | -6.0 | 10.5 | -5.5 | -0.5
CCOC(=O)C1(C)CCN1C(=O)c1ccccc1OC (stereo not drawn) | 0.7 | 0.1 | 5.6 | -2.2
C=CCNC(=O)CN1CCN(Cc2ccc3c(c2)OCO3)CC1 | 2.9 | 7.4 | -2.1 | 0.2
COc1ccccc1NC(=O)c1ccc(S(=O)(=O)N(C)c2ccccc2)cc1 | 3.8 | 9.7 | -8.3 | -0.3
CS(=O)(=O)N1CCN(c2ccccc2NC(=O)Cc2ccc(Cl)cc2)CC1 | -3.7 | 27.8* | -3.0 | 6.5
O=C(C=Cc1ccccc1)c1ccc([N+](=O)[O-])cc1 | -0.1 | 17.6* | 1.9 | 0.5
O=C(OCc1nnc(-c2ccc(Cl)cc2)o1)c1ccc(O)cc1 | 1.9 | 29.4* | 9.3 | 1.6
COC1(OC)N=C(N)C2(C#N)C(c3ccc(F)cc3)C12C#N (stereo not drawn) | 3.1 | 30.8* | 7.7 | 0.7
COC1=C(N)C(=O)c2nc(C)ccc2C1=O | 1.2 | 30.9* | -11.2 | -2.4
O=C(Nc1ccccc1F)C1CCCC1 | 3.8 | 14.5 | 41.3* | -0.8
SMILES | MT1-MMP act inh | CendR NRP1 mod | SKN-1 block | iPSC survival up
CC/C(=C1/C(=O)CC(C)(C)C(C(=O)OC)C1=O)N1CCCC1 (stereo not drawn) | 2.3 | 35.0* | -26.7 | -2.9
Nc1cc(Cl)ccc1Oc1ccc(Cl)cc1 | -0.5 | -5.0 | 32.9 | -3.4
O=C1CCCN1CCCNc1nc(NCc2cccs2)nc2ccsc12 | -16.2 | 25.6* | 20.6 | 9.4
O=C1NC(C(=O)O)=CC(c2cccc(Cl)c2Cl)N1 (stereo not drawn) | 4.0 | -12.8 | -6.4 | -0.9
Cc1ccc(S(=O)(=O)N2CCN(C(=O)N3CCOCC3)C2C(C)C)cc1 (stereo not drawn) | 8.3 | 4.4 | -2.2 | 0.3
COc1cc(OC)nc(NC(=O)COC(=O)c2cccc(Cl)c2)n1 | 4.1 | 32.2* | 1.9 | 0.4
Cc1ccc(NC(=O)CSc2nnc(C)n2-c2ccccc2)cc1 | -0.7 | -2.9 | 6.1 | 4.9
